From ChEMBL document CHEMBL1137397, “Identification of selective, nonpeptidic nitrile inhibitors of cathepsin s using the substrate activity screening method” (J Med Chem, 2006)

What was measured:
Cathepsin S = Cathepsin S (Homo sapiens, UniProt P25774); test: Inhibition of cathepsin S
Summary of the method: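 Cathepsin S at 0.6 nM in pH 6.1 100 mM sodium phosphate with 100 mM NaCl, 1 mM DTT, 1 mM EDTA and 0.001% Tween-20. Enzyme preincubated 5 min at 37 °C with five inhibitor concentrations (10-90% inhibition), in duplicate. Cbz-Leu-Arg-AMC added at 5 and 2.5 µM, then AMC read (ex 355/em 450 nm) over 5 min. Ki by Dixon method.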

Cathepsin K = molecular target: T1, Cathepsin K (Homo sapiens, UniProt P43235); test: Inhibition of cathepsin K
T1 sequence (P43235 whole entry): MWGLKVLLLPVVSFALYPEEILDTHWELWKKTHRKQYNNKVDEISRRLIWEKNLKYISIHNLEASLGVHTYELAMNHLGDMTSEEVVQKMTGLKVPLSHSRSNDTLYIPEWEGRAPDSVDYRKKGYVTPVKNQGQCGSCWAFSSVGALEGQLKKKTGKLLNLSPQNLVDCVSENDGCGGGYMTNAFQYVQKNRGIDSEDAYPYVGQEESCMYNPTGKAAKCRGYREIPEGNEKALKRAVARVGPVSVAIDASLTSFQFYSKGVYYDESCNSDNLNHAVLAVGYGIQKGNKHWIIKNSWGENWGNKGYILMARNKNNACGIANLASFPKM
Summary of the method: (§1)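 Cathepsins B (2 nM), K (10 nM) or L (0.03 nM) in pH 6.1 phosphate/NaCl/DTT/EDTA/Tween-20 buffer. Preincubated 5 min at 37 °C with five inhibitor levels (10-90% inhibition), in duplicate. Cbz-Phe-Arg-AMC added at 5 and 2.5 µM (B, K) or 0.6 and 0.3 µM (L). AMC read at ex 355/em 450 nm for 5 min. Ki by Dixon plot.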

Cathepsin B = Cathepsin B (Homo sapiens, UniProt P07858); test: Inhibition of cathepsin B; summary of the method: as §1
Procathepsin L = Procathepsin L (Homo sapiens, UniProt P07711); test: Inhibition of cathepsin L; summary of the method: as §1
Procathepsin L, sequence (P07711 whole entry): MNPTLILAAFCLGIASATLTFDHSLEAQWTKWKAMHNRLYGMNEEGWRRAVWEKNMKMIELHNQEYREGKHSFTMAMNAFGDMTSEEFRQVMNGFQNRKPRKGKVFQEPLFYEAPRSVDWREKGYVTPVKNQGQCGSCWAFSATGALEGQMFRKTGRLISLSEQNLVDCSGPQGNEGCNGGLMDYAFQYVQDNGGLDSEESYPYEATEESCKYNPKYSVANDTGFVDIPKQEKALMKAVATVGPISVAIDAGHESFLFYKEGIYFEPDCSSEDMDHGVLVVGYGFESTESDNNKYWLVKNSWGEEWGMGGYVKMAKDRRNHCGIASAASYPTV

Cathepsin S, sequence (P25774 whole entry): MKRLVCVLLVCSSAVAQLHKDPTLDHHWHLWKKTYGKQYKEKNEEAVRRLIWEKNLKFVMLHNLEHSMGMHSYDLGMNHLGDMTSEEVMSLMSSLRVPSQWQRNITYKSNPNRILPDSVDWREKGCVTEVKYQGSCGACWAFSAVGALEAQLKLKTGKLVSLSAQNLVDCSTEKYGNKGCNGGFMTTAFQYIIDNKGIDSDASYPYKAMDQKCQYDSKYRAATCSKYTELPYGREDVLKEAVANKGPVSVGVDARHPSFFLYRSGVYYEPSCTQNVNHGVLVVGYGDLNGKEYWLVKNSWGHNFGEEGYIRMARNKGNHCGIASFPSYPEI

Ki (Cathepsin S) [µM]	Ki (Cathepsin K) [µM]	IC50 (Cathepsin B) [µM]	Ki (Cathepsin B) [µM]	IC50 (Procathepsin L) [µM]	Ki (Procathepsin L) [µM]	IC50 (Cathepsin K) [µM]	SMILES
1.2	0.88	> 10	> 10	> 10	> 10		CCCC[C@@H](C#N)n1cc([C@@](C)(NC(=O)c2ccccc2)C(C)C)nn1
0.015	> 15			> 15	> 15	> 15	CCCC[C@@H](C#N)n1cc([C@@](C)(NC(=O)c2ccsc2)C2CCC(C)CC2)nn1 (stereo not given in full)
0.2	> 10	> 10	> 10	> 10	> 10	> 10	CCCC[C@@H](C#N)n1cc([C@@](C)(NC(=O)c2ccccc2)C2CCCCC2)nn1

The next lines start with the molecule.

SMILES	Ki (Cathepsin S) [µM]	Ki (Cathepsin K) [µM]	IC50 (Cathepsin B) [µM]	Ki (Cathepsin B) [µM]	IC50 (Procathepsin L) [µM]	Ki (Procathepsin L) [µM]	IC50 (Cathepsin K) [µM]
CCCC[C@@H](C#N)n1cc([C@@](C)(NC(=O)c2ccsc2)C(C)C)nn1	0.42	0.43	> 10	> 10	> 10	> 10	
CCCC[C@@H](C#N)n1cc([C@@](C)(NC(=O)c2ccsc2)C2CCCCC2)nn1	0.018	1.7	> 10	> 10	> 10	> 10	
